The list is not random: actives were taken first. Their share in the collection is about 3.7%.
KCNK9 block: inhibitors of human KCNK9 two-pore domain potassium channel; Q9NPC2; HEK293 KCNK9, FluxOR thallium flux fluorescence; stronger effect = lower value; B-score at 10 µM; 310,000 tested, 1.2% active; AID 488922;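 active = ratio B-score over 3 SD below the library mean, with starting fluorescence within 5 SD of its mean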;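 also: negative B-score means less thallium flux so channel inhibition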
KCNK3 inh: human KCNK3 channel inhibition, primary screen; O14649; CHO-KCNK3 thallium flux, FluxOR fluorescence; stronger effect = lower value; B-score at 10 µM; 340,000 tested, 0.84% active;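 active = B-score under library mean minus 4 SD, starting fluorescence ratio at most library mean plus 5 SD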;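 also: more negative B-score means stronger inhibition of thallium flux through KCNK3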
hERG rescue: hERG (human) protection from proarrhythmic block. 310,000 tested, 0.51% active. AID 1511. CHO-hERG, FluxOR thallium flux, dofetilide IC70 present. Q12809. activation (rescue from dofetilide block), less the hit threshold, % at 10 µM;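 active = activation above the mean of controls blocked by dofetilide plus 5 SD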;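 also: thallium influx through hERG after potassium depolarization seen as dye fluorescence rise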
KCNQ1 inh: human KCNQ1 channel inhibition. B-score at 10 µM. 310,000 tested, 1.3% active. CHO-K1 KCNQ1, FluxOR thallium flux fluorescence; stronger effect = higher value. P51787;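 active = compounds whose thallium flux B-score, printed positive for inhibition, exceeds three library SD while starting fluorescence stays within three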;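 also: channel opened by potassium depolarization with thallium stimulus after 20 min compound exposure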
KCNQ1 act: human KCNQ1 channel potentiation or activation; CHO-K1 KCNQ1, thallium flux FluxOR fluorescence; stronger effect = higher value; 310,000 tested, 0.35% active; B-score at 10 µM; P51787; AID 2648;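 active = fluorescence ratio B-score, a plate-corrected score, at least three library SD, with initial intensity B-score within 5 SD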
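System: Stable KCNQ1 CHO-K1 line | Incubation: 90 min dye loading and 20 min compound exposure, both at room temperature | Measure: Ratio B score | Medium: Assay buffer for compound exposure, DMSO matched across wells | Compound dosing: Single-concentration screen | Probe or stimulus: K+/Tl+ depolarizing stimulus | Measured by: Kinetic FluxOR fluorescence, 10 s baseline plus 110 s post-stimulus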
Kir21 inh: Kir2.1 (mouse) channel inhibition; P35561; B-score at 10 µM; HEK293-Kir2.1, FluxOR thallium flux fluorescence; stronger effect = lower value; 310,000 tested, 0.85% active;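 active = fluorescence ratio B-score at or below minus 3 SD of library scores, with starting-brightness B-score within 2 SD, cut at about -4.2 in these data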;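 also: channel flux triggered by added potassium and thallium sulfate stimulus; B-score of peak minus minimum fluorescence over baseline after thallium stimulus; more negative B-score means stronger Kir2.1 block with less thallium influx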
Target sequence (P35561 whole entry, looked up): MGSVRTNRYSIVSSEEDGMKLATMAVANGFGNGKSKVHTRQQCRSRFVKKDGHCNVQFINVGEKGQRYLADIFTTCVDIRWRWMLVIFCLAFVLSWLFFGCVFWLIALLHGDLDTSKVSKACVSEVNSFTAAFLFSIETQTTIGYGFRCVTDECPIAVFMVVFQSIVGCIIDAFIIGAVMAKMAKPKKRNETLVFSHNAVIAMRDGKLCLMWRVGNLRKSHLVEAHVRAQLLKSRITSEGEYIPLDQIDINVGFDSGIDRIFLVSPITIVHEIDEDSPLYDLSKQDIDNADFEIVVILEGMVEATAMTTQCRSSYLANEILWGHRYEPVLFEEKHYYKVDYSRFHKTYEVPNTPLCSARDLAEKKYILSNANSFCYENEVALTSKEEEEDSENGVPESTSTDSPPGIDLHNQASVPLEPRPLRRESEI
KCNK9 block conf: human KCNK9 inhibitor confirmation; inhibition, % at 10 µM; shares compounds with KCNK9 block; HEK293 KCNK9 cells, FluxOR thallium flux fluorescence; 4,900 tested, 43% active;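 active = thallium signal inhibited by more than 5 SD of the compound-free buffer control wells, on both duplicate plates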;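 also: 0% = assay buffer control wells without compound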
Kir2-1 spec: selectivity of KCNK9 modulators against mouse Kir2.1 | shares compounds with KCNK9 block | Kir2.1 cells, FluxOR thallium flux fluorescence | inhibition, % at 10 µM | 4,900 tested, 4% active;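 active = thallium signal drop more than 5 SD beyond the mean of the no-compound control wells, seen in both duplicate plates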;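 also: signal is fluorescence rise after thallium addition divided by baseline fluorescence; plate controls were assay buffer only for no effect and full block by chlorpromazine control for full effect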
KCNK9 uninduced: second check of KCNK9 modulator effects in non-induced HEK293 cells. shares compounds with KCNK9 block. FluxOR thallium flux. inhibition, % at 10 µM. 4,900 tested, 40% active. AID 492997;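 active = thallium signal drop beyond 5 SD of the untreated control mean, on both duplicate plates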;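 also: plate controls were buffer only IC0 wells for no effect and SID17386958 at its maximal inhibitory level for full effect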
KCNK3 inh conf: confirmation of human KCNK3 two-pore domain potassium channel inhibitors | shares compounds with KCNK3 inh | CHO-KCNK3 thallium flux, FluxOR fluorescence; 0% buffer, 100% carvedilol maximal block | ratio percent of control, % at 10 µM | 2,400 tested, 99% active | AID 651638;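 active = ratio percent of control, averaged over triplicates, above buffer control mean plus 5 SD, cut at about 64% in these data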;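 also: ratio is the fluorescence rise from min to max over baseline after thallium stimulus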
KCNK3 uninduced: counter-screen for KCNK3 inhibitors: effect in non-induced cells. 2,400 tested, 40% active. thallium flux ratio (lower = more inhibition) at 10 µM. AID 651747. shares compounds with KCNK3 inh. non-induced KCNK3 parental cells, FluxOR thallium flux; stronger effect = lower value;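 active = thallium flux ratio, averaged over three wells, more than 5 SD below the buffer control mean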;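 also: host cells are CHO cells without KCNK3 induction; ratio is peak minus trough fluorescence over baseline then normalized to buffer controls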
The depositor's hits bear a star; i = inactive; . = not tested or not shown.

SMILES | KCNK9 block | KCNK3 inh | hERG rescue | KCNQ1 inh | KCNQ1 act | Kir21 inh | KCNK9 block conf | Kir2-1 spec | KCNK9 uninduced | KCNK3 inh conf | KCNK3 uninduced
CCOc1ccc(OCCSc2nnnn2C2CCCCC2)cc1 | -14* | -12* | -12 | i | i | 0.36 | 68%* | i | 44%* | 118* | 0.16*
Cn1nc(-c2ccccc2)c(C#N)c1Sc1cccc(Cl)c1 | -11* | -9.1* | -10 | i | i | -0.1 | 55%* | i | 52%* | 113* | 0.15*
CSc1ccc(/C=N/N2CCN(Cc3ccc(C)cc3C)CC2)cc1 | i | i | -9 | i | i | 1.5 | i | i | i | . | .
CCOc1cc(N2CCOCC2)c(OCC)cc1NC(=O)CN1CCC(Cc2ccccc2)CC1 | i | i | -4 | i | i | -1.8 | i | i | i | . | .
COC(=O)c1cc(NC(=O)COC(=O)CN2C(=O)C3CC=CCC3C2=O)cc(C(=O)OC)c1 (centres undefined) | . | i | . | . | . | . | . | . | . | . | .
CC(C)(C)n1nnnc1C(c1cccs1)N(Cc1ccccc1)Cc1ccco1 (centres undefined) | -19* | -12* | -18 | 9* | i | -0.81 | 66%* | i | 46%* | 113* | 0.15*
O=S(=O)(c1cc(Cl)ccc1Cl)N1CCN(Cc2ccc3c(c2)OCO3)CC1 | i | -9.7* | -9 | i | i | 0.27 | i | i | 26%* | 113* | 0.16*
Cc1sc2nc(C3CC3)nc(N3CCN(C(=O)c4ccc(F)cc4)CC3)c2c1C | -14* | -13* | -7 | i | i | 1.1 | 29%* | i | 28%* | 92* | i
O=C(c1ccco1)N1CCN(c2nc(C3CC3)nc3sc4c(c23)CCCC4)CC1 | -19* | -8.7* | -18 | i | i | 0.75 | 66%* | i | 28%* | 117* | 0.13*
Cc1[nH]c(=O)[nH]c(=O)c1S(=O)(=O)Nc1cccc(C(F)(F)F)c1 | i | i | -5 | i | i | -0.43 | . | . | . | . | .
Cc1ccc(-c2ccc(=O)n(CC(=O)NCCC(C)C)n2)cc1 | i | i | -2 | i | i | -0.04 | . | . | . | . | .
CCN1c2ccccc2-c2nc3ccccc3n2C1c1ccco1 (centres undefined) | -9.1* | -9.2* | -17 | i | i | -6.4* | 40%* | 28%* | 44%* | 128* | 0.14*
CCOc1ccccc1C(=O)Nc1cc2c(cc1N1CCCC1)n(CC)c(=O)n2CC | -14* | -8.8* | -29 | i | i | -1.8 | 51%* | i | 22%* | 101* | i
COC(=O)c1sccc1NC(=O)CC1C(=O)NCCN1C(=O)c1ccc(N(C)C)cc1 (centres undefined) | i | i | -10 | i | i | -0.02 | . | . | . | . | .
CCOC(=O)c1sc(NC(=O)CSc2n[nH]c(-c3ccncc3)n2)c(C#N)c1C | i | i | 1 | i | i | -0.23 | . | . | . | . | .
COc1ccc(C(C)=O)cc1COC(=O)c1cc2ccccc2cc1O | -15* | -13* | -9 | i | i | 2.2 | 32%* | i | 29%* | 109* | i

Screening results deposited in PubChem by Johns Hopkins Ion Channel Center.
